Experimental findings from ChEMBL document CHEMBL1142456, “4-Anilino-7-alkenylquinoline-3-carbonitriles as potent MEK1 kinase inhibitors” (Bioorg Med Chem, 2008) are described below.

Each structure is given as a SMILES string.

Data set [1] in a line: Plasma concentration in mouse at 50 mg/kg, po after 2 hrs. Details: dose 50 mg/kg, route oral. Type of data set: ADME, organism-based. A digest of the protocol:
(§1)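 Nude mice given a single 50 mg/kg oral dose. Blood levels measured at 2 and 4 h (one compound at 1 h), three mice per measurement, with coefficient of variation reported.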

Data set [2] is described as follows: Plasma concentration in mouse at 50 mg/kg, po after 4 hrs. It counts as ADME, organism-based. Also on record: dose 50 mg/kg, route oral. A digest of the protocol: as §1
Data set [3] can be described thus: Metabolic stability in CD1 rat liver microsomes. Type of data set: ADME, Microsome. The procedure, abridged:
(§2)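 Stability measured as half-life on exposure to male CD-1 mouse and rat liver microsomes.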

A short description of data set [4]: Metabolic stability in mouse liver microsomes. It counts as ADME, Microsome. The procedure, abridged: as §2
A short description of data set [5]: Apparent permeability across PAMPA membrane. Type of data set: ADME. The note with it: read-out: permeability. The procedure, abridged: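 Permeability measured in a PAMPA assay, reported in cm/s.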
A short description of data set [6]: Clearance in nude mouse at 2 mg/kg, iv. It counts as ADME, organism-based. Also on record: dose 2 mg/kg, route intravenous. The settings on record: in vivo. A digest of the protocol:
(§3)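 Female nude mice given a single dose, 2 mg/kg iv in 0.5% methylcellulose/1% Tween 80 brought to pH 3 with aqueous HCl, or 50 mg/kg by oral gavage. Three mice per group were bled by cardiac stick under isoflurane at 0.25, 0.5, 1, 4, 8 and 24 h and plasma collected. Cl, Vss, T1/2, Cmax, AUC extrapolated to infinity and %F were derived.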

The nature of data set [7]: Volume of distribution at steady state in nude mouse at 2 mg/kg, iv. It counts as ADME, organism-based. Also on record: dose 2 mg/kg, route intravenous. The note with it: in vivo, read-out: Vdss. A digest of the protocol: as §3
The nature of data set [8]: Half life in nude mouse at 2 mg/kg, iv. Type of data set: ADME, organism-based. Details: dose 2 mg/kg, route intravenous. The note with it: in vivo. The procedure, abridged:
as §3

Data set [9] is described as follows: Clearance in female rat at 1 mg/kg, iv. It counts as ADME, organism-based. Also on record: dose 1 mg/kg, route intravenous. The settings on record: in vivo.
The nature of data set [10]: Volume of distribution at steady state in female rat at 1 mg/kg, iv. It counts as ADME, organism-based. The settings on record: in vivo, read-out: Vdss. Also on record: dose 1 mg/kg, route intravenous.
Data set [11] is described as follows: Half life in female rat at 1 mg/kg, iv. It counts as ADME, organism-based. Details: dose 1 mg/kg, route intravenous. The note with it: in vivo.
The nature of data set [12]: Clearance in male rat at 1 mg/kg, iv. Type of data set: ADME, organism-based. Details: dose 1 mg/kg, route intravenous. The settings on record: in vivo.
A short description of data set [13]: Volume of distribution at steady state in male rat at 1 mg/kg, iv. Type of data set: ADME, organism-based. Also on record: dose 1 mg/kg, route intravenous. The note with it: in vivo, read-out: Vdss.
The nature of data set [14]: Half life in male rat at 1 mg/kg, iv. Type of data set: ADME, organism-based. The settings on record: in vivo. Also on record: dose 1 mg/kg, route intravenous.
Data set [15] can be described thus: Cmax in nude mouse at 50 mg/kg, po. It counts as ADME, organism-based. Also on record: dose 50 mg/kg, route oral. The settings on record: in vivo. A digest of the protocol: as §3
Data set [16] is described as follows: AUC (infinity) in nude mouse at 50 mg/kg, po. The settings on record: plasma. It counts as ADME, organism-based. Details: time infinity, dose 50 mg/kg, route oral. The procedure, abridged:
as §3

Data set [17] is described as follows: Oral bioavailability in nude mouse at 50 mg/kg. The note with it: in vivo. It counts as ADME, organism-based. A digest of the protocol:
as §3

Data set [18] is described as follows: Cmax in female rat at 10 mg/kg, po. Details: dose 10 mg/kg, route oral. The note with it: in vivo. It counts as ADME, organism-based.
Data set [19] can be described thus: AUC (infinity) in female rat at 10 mg/kg, po. Details: time infinity, dose 10 mg/kg, route oral. Type of data set: ADME, organism-based. The settings on record: plasma.
Data set [20] in a line: Oral bioavailability in female rat at 10 mg/kg. Type of data set: ADME, organism-based. The note with it: in vivo.
The nature of data set [21]: Cmax in male rat at 10 mg/kg, po. It counts as ADME, organism-based. The settings on record: in vivo. Details: dose 10 mg/kg, route oral.
A short description of data set [22]: AUC (infinity) in male rat at 10 mg/kg, po. Type of data set: ADME, organism-based. Also on record: time infinity, dose 10 mg/kg, route oral. The note with it: plasma.
Data set [23] can be described thus: Oral bioavailability in male rat at 10 mg/kg. It counts as ADME, organism-based. The note with it: in vivo.
Data set [24] is described as follows: Plasma concentration in mouse at 50 mg/kg, po after 1 hr. Type of data set: ADME, organism-based. Also on record: dose 50 mg/kg, route oral. The procedure, abridged: as §1

In turn, `Cn1ccnc1Sc1ccc(Nc2c(C#N)cnc3cc(/C=C/CCN4CCOCC4)ccc23)cc1Cl` showed a concentration at 2 h in [1] of 95 ng/mL. The compound further came in with a concentration at 4 h in [2] of 22 ng/mL.

Take `CCN1CCN(CC/C=C/c2ccc3c(Nc4ccc(Sc5nccn5C)c(Cl)c4)c(C#N)cnc3c2)CC1`: the half-life in data set [3] was 21 min; in [4], 16.5 min; in data set [8] it was 54 min; in data set [11], 150 min; in [14] it was 108 min. Moreover, the Papp in data set [5] came to 0.45 ×10⁻⁶ cm/s. Further, the clearance is 66 mL/min/kg in [6], 35.7 mL/min/kg in data set [9] and 70.3 mL/min/kg in data set [12]. The values for the Vd in [7], in [10] and in data set [13] were 2.7 L/kg, 5.7 L/kg and 7.6 L/kg, respectively. For the same compound, the Cmax turned out to be 510 ng/mL in data set [15], 298 ng/mL in [18] and 61 ng/mL in data set [21]. For the same compound, the AUC(0-inf) in [16] came to 2170 ng·h/mL; in data set [19] it was 988 ng·h/mL; in data set [22] it was 204 ng·h/mL. The bioavailability in data set [17] came out at 17%; in data set [20], 23%; in data set [23] it was 13%. For the same compound, the concentration at 2 h in data set [1] was determined as 494 ng/mL. In addition, the concentration at 4 h in [2] is 132 ng/mL.

With `CN1CCN(CC/C=C/c2ccc3c(Nc4ccc(Sc5nccn5C)c(Cl)c4)c(C#N)cnc3c2)CC1`, the concentration at 2 h in data set [1] was found to be 368 ng/mL. The concentration at 4 h in data set [2] was 85 ng/mL.

Turning to `Cn1ccnc1Sc1ccc(Nc2c(C#N)cnc3cc(/C=C/CN4CCCC4)ccc23)cc1Cl`, the concentration at 1 h in data set [24] was 72 ng/mL. The concentration at 4 h in [2] stood at 11 ng/mL.

With `Cn1ccnc1Sc1ccc(Nc2c(C#N)cnc3cc(/C=C/CCN4CCCC4)ccc23)cc1Cl`, the concentration at 2 h in [1] is 319 ng/mL. This compound gave a concentration at 4 h in [2] of 82 ng/mL.

On to `COc1cc2c(Nc3ccc(Sc4nccn4C)c(Cl)c3)c(C#N)cnc2cc1/C=C/CCN1CCN(C)CC1`, for which the concentration at 2 h in data set [1] was found to be 267 ng/mL. The compound also had a concentration at 4 h in data set [2] of 76 ng/mL.
